Active and inactive are the calls of the source.
Experiments:
[1] = biological target: Nucleotide-binding oligomerization domain-containing protein 2 (Homo sapiens) (UniProt Q9HC29); assay: Agonist activity at NOD2 in human PBMC assessed as induction of IL-1beta production at 1 uM incubated for 18 hrs; assay type: cell-based; conditions: filed as agonist
Summary of the method: (§1)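 500,000 cells/well in 500 μL medium, treated 18 h at 37 °C, 5% CO2 against a 0.1% DMSO vehicle. Cell-free supernatants stored at -80 °C. Cytokines measured by cytometric bead array (human inflammatory cytokines) on a flow cytometer.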

[2] = biological target: Nucleotide-binding oligomerization domain-containing protein 2 (Homo sapiens) (UniProt Q9HC29); assay: Agonist activity at NOD2 in human PBMC assessed as induction of IL-6 production at 1 uM incubated for 18 hrs; assay type: cell-based; conditions: filed as agonist; summary of the method: as §1
[3] = biological target: Nucleotide-binding oligomerization domain-containing protein 2 (Homo sapiens) (UniProt Q9HC29); assay: Agonist activity at NOD2 in human PBMC assessed as induction of IL-8 production at 1 uM incubated for 18 hrs; assay type: cell-based; conditions: filed as agonist; summary of the method: as §1
[4] = biological target: Nucleotide-binding oligomerization domain-containing protein 2 (Homo sapiens) (UniProt Q9HC29); assay: Agonist activity at NOD2 in human PBMC assessed as induction of TNFalpha production at 1 uM incubated for 18 hrs; assay type: cell-based; conditions: filed as agonist; summary of the method: as §1
[5] = biological target: Nucleotide-binding oligomerization domain-containing protein 2 (Homo sapiens) (UniProt Q9HC29); assay: Synergistic agonist activity at NOD2 in human PBMC assessed as induction of IL-1beta production at 1 uM incubated for 18 hrs in presence of IFN-gamma; assay type: cell-based; conditions: filed as agonist
Summary of the method: (§2)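 PBMCs (500,000/well) treated with agonist at 1 μM together with LPS (10 ng/mL) or IFN-γ (200 U/mL); vehicle 0.1% DMSO. Supernatants taken after 18 h at 37 °C, 5% CO2, stored at -80 °C, then assayed for cytokines by cytometric bead array on a flow cytometer.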

[6] = biological target: Nucleotide-binding oligomerization domain-containing protein 2 (Homo sapiens) (UniProt Q9HC29); assay: Synergistic agonist activity at NOD2 in human PBMC assessed as induction of IL-6 production at 1 uM incubated for 18 hrs in presence of IFN-gamma; assay type: cell-based; conditions: filed as agonist; summary of the method: as §2
[7] = biological target: Nucleotide-binding oligomerization domain-containing protein 2 (Homo sapiens) (UniProt Q9HC29); assay: Synergistic agonist activity at NOD2 in human PBMC assessed as induction of TNFalpha production at 1 uM incubated for 18 hrs in presence of IFN-gamma; assay type: cell-based; conditions: filed as agonist; summary of the method: as §2
[8] = biological target: Nucleotide-binding oligomerization domain-containing protein 2 (Homo sapiens) (UniProt Q9HC29); assay: Synergistic agonist activity at NOD2 in human PBMC assessed as induction of IL-1beta production at 1 uM incubated for 18 hrs in presence of LPS; assay type: cell-based; conditions: filed as agonist; summary of the method: as §2
[9] = biological target: Nucleotide-binding oligomerization domain-containing protein 2 (Homo sapiens) (UniProt Q9HC29); assay: Synergistic agonist activity at NOD2 in human PBMC assessed as induction of IL-6 production at 1 uM incubated for 18 hrs in presence of LPS; assay type: cell-based; conditions: filed as agonist; summary of the method: as §2
[10] = biological target: Nucleotide-binding oligomerization domain-containing protein 2 (Homo sapiens) (UniProt Q9HC29); assay: Synergistic agonist activity at NOD2 in human PBMC assessed as induction of TNF-alpha production at 1 uM incubated for 18 hrs in presence of LPS; assay type: cell-based; conditions: filed as agonist; summary of the method: as §2
[11] = biological target: T1, Nucleotide-binding oligomerization domain-containing protein 2 (Mus musculus) (UniProt Q8K3Z0); assay: Agonist activity at mouse NOD2 expressed in RAW -Blue NOD2 reporter cells by colorimetry based SEAP assay; conditions: filed as agonist
T1 sequence (whole entry): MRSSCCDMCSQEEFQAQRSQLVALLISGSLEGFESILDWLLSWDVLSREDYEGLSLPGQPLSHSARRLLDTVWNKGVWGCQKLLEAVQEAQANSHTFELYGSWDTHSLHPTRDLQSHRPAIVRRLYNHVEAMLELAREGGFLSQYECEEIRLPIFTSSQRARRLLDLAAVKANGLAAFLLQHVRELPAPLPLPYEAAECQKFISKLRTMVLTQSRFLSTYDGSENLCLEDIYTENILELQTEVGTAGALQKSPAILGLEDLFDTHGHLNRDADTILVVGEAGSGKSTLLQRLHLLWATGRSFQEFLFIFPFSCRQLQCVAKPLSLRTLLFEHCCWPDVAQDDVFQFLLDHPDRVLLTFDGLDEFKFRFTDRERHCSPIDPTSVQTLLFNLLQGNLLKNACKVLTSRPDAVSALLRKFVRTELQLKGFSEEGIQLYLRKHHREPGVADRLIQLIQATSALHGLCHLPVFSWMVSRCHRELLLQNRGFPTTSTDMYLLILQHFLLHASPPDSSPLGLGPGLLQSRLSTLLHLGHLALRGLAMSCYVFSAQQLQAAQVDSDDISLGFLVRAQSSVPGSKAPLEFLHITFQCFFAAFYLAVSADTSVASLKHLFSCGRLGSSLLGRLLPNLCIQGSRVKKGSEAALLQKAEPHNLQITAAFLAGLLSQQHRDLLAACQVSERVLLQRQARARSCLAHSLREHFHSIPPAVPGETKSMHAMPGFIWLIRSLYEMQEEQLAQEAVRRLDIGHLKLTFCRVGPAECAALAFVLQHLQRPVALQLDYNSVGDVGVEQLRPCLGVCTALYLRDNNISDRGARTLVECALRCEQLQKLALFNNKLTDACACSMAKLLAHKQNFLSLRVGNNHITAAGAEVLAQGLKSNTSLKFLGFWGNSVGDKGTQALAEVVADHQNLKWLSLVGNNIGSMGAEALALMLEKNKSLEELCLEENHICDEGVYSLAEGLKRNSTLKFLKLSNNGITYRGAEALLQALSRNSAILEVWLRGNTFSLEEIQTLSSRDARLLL

PBMC [12] = assay: Synergistic potentiation of LPS-induced cytotoxicity of human PBMCs against human K562 cells assessed as increase in dead cells level at 1 uM incubated for 18 hrs before addition of K562 cells by CFSE/Sytox Blue staining based flow cytometry relative to control
PBMC [13] = assay: Synergistic potentiation of IFN-gamma-induced cytotoxicity of human PBMCs against human K562 cells assessed as increase in dead cells level at 1 uM incubated for 18 hrs before addition of K562 cells by CFSE/Sytox Blue staining based flow cytometry relative to control

Measured: Activity

Nucleotide-binding oligomerization domain-containing protein 2 (Homo sapiens), sequence (Q9HC29 whole entry, the tested form may be a part): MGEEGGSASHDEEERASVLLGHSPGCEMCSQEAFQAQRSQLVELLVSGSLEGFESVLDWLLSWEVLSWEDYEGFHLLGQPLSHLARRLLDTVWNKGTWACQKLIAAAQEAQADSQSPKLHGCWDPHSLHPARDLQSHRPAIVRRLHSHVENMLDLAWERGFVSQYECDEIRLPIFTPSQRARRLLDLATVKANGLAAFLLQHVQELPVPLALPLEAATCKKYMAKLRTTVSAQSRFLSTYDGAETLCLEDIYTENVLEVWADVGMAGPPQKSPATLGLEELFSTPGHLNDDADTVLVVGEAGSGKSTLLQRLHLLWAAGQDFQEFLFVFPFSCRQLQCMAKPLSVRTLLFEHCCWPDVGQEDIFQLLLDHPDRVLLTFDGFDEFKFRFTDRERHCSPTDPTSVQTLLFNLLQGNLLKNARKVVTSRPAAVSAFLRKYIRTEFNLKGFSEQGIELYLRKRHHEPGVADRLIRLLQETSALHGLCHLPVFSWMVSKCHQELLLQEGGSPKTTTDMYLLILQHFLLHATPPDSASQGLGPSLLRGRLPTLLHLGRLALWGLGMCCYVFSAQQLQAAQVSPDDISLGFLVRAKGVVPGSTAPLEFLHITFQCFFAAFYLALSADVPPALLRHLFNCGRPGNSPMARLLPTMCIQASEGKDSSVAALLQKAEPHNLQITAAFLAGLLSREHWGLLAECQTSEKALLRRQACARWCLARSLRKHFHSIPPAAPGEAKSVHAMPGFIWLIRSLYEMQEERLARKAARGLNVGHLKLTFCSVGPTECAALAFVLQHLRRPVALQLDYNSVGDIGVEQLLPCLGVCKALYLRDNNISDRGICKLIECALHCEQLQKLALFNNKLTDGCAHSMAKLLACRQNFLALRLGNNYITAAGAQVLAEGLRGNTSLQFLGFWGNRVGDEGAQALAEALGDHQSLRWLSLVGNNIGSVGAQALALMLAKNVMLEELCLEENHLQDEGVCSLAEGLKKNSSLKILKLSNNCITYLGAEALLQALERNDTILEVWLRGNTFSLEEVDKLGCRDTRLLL

CCOC(=O)CC[C@@H](NC(=O)[C@@H](NC(=O)CNC(=O)/C=C/c1ccc(OC(=O)CC23CC4CC(CC(C4)C2)C3)c(OC)c1)C(C)C)C(=O)OCC
active: all assays above

CC(=O)N[C@@H]1[C@@H](O[C@H](C)C(=O)N[C@@H](C)C(=O)N[C@H](CCC(=O)O)C(N)=O)[C@@H](O)[C@@H](CO)O[C@H]1O
active: [1] | [2] | [3] | [4]

COc1cc(/C=C/C(=O)NCC(=O)N[C@H](C(=O)N[C@H](CCC(=O)OC2CCCC2)C(=O)OC2CCCC2)C(C)C)ccc1O
active: PBMC [12] | PBMC [13]

— ChEMBL document CHEMBL5120973, “Discovery of Desmuramylpeptide NOD2 Agonists with Single-Digit Nanomolar Potency” (ACS Med Chem Lett, 2022)
